According to ChEMBL document CHEMBL1155459, “On-bead screening of a combinatorial fumaric acid derived peptide library yields antiplasmodial cysteine protease inhibitors with unusual peptide sequences” (J Med Chem, 2009):
Square brackets hold non-standard residues; d marks the D form. Peptide text beside a SMILES is read from it. * marks the point of attachment. Fumaroyl(GlyGlyPheOH) = O=C(/C=C/C(=O)*)NCC(=O)NCC(=O)N[C@@H](Cc1ccccc1)C(=O)O; Chg = N[C@H](C(=O)O)C1CCCCC1; Dap = NC[C@H](N)C(=O)O

Columns and labels:
[1] = target: Rhodesain (Trypanosoma brucei rhodesiense) (UniProt Q95PM0); assay: Inhibition of Trypanosoma brucei rhodesiense rhodesain after 12 hrs by fluorescence spectroscopy-based on-bead assay; set-up: concentration or dose not given beside the values; settings: concentration not given here
Rhodesain (Trypanosoma brucei rhodesiense), sequence (Q95PM0 1-450): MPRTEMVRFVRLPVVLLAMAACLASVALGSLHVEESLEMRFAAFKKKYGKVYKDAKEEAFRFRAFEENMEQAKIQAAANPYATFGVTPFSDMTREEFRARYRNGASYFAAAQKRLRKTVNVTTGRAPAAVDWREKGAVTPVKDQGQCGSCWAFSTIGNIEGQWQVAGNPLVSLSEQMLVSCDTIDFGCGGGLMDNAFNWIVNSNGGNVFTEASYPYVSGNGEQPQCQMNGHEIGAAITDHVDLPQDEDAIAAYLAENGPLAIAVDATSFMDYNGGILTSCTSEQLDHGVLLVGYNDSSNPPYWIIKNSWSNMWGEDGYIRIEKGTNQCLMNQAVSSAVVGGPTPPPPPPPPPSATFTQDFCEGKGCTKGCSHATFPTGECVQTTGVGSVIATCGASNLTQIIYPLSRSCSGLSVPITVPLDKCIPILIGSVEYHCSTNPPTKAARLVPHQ
How it was run: (§1)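 Library members on resin (PEGA, theoretical loading 0.40 mmol/g; added as DMSO suspension, 0.64 mM final inhibitor) preincubated with enzyme 12 h, then Cbz-Phe-Arg-AMC 40 μM added; AMC release followed by fluorescence (ex 380/em 460 nm). Kinetics compared with inhibitor-free amino-PEGA resin.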

[2] = Inhibition of Plasmodium falciparum falcipain-2 after 12 hrs by fluorescence spectroscopy-based on-bead assay; set-up: concentration or dose not given beside the values; settings: concentration not given here; how it was run: as §1

SMILES | inhibition [1] | inhibition [2]
CC[C@H](C)[C@H](NC(=O)[C@H](Cc1ccccc1)NC(=O)/C=C/C(=O)N[C@@H](C)C(=O)NCC(=O)N[C@@H](Cc1ccccc1)C(=O)O)C(=O)N[C@@H](C)C(=O)N[C@H](C(N)=O)C(C)C (HELM PEPTIDE1{[C[C@H](NC(=O)/C=C/C(=O)[*:2])C(=O)NCC(=O)N[C@@H](Cc1ccccc1)C(=O)O].F.I.A.V.[am]}$$$$V2.0) | 40% | 29%
CC(C)[C@H](NC(=O)[C@@H](NC(=O)[C@H](Cc1ccccc1)NC(=O)[C@H](Cc1ccccc1)NC(=O)/C=C/C(=O)N[C@@H](C)C(=O)NCC(=O)N[C@@H](Cc1ccccc1)C(=O)O)C(C)C)C(N)=O (HELM PEPTIDE1{[C[C@H](NC(=O)/C=C/C(=O)[*:2])C(=O)NCC(=O)N[C@@H](Cc1ccccc1)C(=O)O].F.F.V.V.[am]}$$$$V2.0) | 38% | 37%
CC(C)C[C@H](NC(=O)[C@H](Cc1ccccc1)NC(=O)/C=C/C(=O)NCC(=O)NCC(=O)N[C@@H](Cc1ccccc1)C(=O)O)C(=O)N[C@@H](C)C(=O)N[C@H](C(N)=O)C(C)C (HELM PEPTIDE1{[O=C(/C=C/C(=O)[*:2])NCC(=O)NCC(=O)N[C@@H](Cc1ccccc1)C(=O)O].F.L.A.V.[am]}$$$$V2.0) | 71% | 45%
CC(C)C[C@H](NC(=O)[C@H](CCC(N)=O)NC(=O)/C=C/C(=O)N[C@@H](C)C(=O)NCC(=O)N[C@@H](Cc1ccccc1)C(=O)O)C(=O)N[C@@H](CC(C)C)C(=O)N[C@H](C(N)=O)C(C)C (HELM PEPTIDE1{[C[C@H](NC(=O)/C=C/C(=O)[*:2])C(=O)NCC(=O)N[C@@H](Cc1ccccc1)C(=O)O].Q.L.L.V.[am]}$$$$V2.0) | 56% | 55%
CC[C@H](C)[C@H](NC(=O)[C@H](CC(N)=O)NC(=O)/C=C/C(=O)NCC(=O)NCC(=O)N[C@@H](Cc1ccccc1)C(=O)O)C(=O)N[C@@H](CC(C)C)C(=O)N[C@H](C(N)=O)C(C)C (HELM PEPTIDE1{[O=C(/C=C/C(=O)[*:2])NCC(=O)NCC(=O)N[C@@H](Cc1ccccc1)C(=O)O].N.I.L.V.[am]}$$$$V2.0) | 68% | 61%
CC(C)C[C@H](NC(=O)[C@H](Cc1ccccc1)NC(=O)/C=C/C(=O)N[C@@H](C)C(=O)NCC(=O)N[C@@H](Cc1ccccc1)C(=O)O)C(=O)N[C@@H](CC(C)C)C(=O)N[C@H](C(N)=O)C(C)C (HELM PEPTIDE1{[C[C@H](NC(=O)/C=C/C(=O)[*:2])C(=O)NCC(=O)N[C@@H](Cc1ccccc1)C(=O)O].F.L.L.V.[am]}$$$$V2.0) | 69% | 62%
CC(C)C[C@H](NC(=O)[C@H](CCC(N)=O)NC(=O)/C=C/C(=O)NCC(=O)NCC(=O)N[C@@H](Cc1ccccc1)C(=O)O)C(=O)N[C@H](C(=O)N[C@H](C(N)=O)C(C)C)C(C)C (HELM PEPTIDE1{[O=C(/C=C/C(=O)[*:2])NCC(=O)NCC(=O)N[C@@H](Cc1ccccc1)C(=O)O].Q.L.V.V.[am]}$$$$V2.0) | 54% | 54%
CC(C)C[C@H](NC(=O)[C@@H](NC(=O)[C@H](CC(N)=O)NC(=O)/C=C/C(=O)N[C@@H](C)C(=O)NCC(=O)N[C@@H](Cc1ccccc1)C(=O)O)C1CCCCC1)C(=O)N[C@H](C(N)=O)C(C)C (HELM PEPTIDE1{[C[C@H](NC(=O)/C=C/C(=O)[*:2])C(=O)NCC(=O)N[C@@H](Cc1ccccc1)C(=O)O].N.[O=C([C@@H](N[*:1])C1CCCCC1)[*:2]].L.V.[am]}$$$$V2.0) | 66% | 40%
CC(C)[C@H](NC(=O)[C@@H](NC(=O)[C@@H](NC(=O)[C@H](CC(N)=O)NC(=O)/C=C/C(=O)N[C@@H](C)C(=O)NCC(=O)N[C@@H](Cc1ccccc1)C(=O)O)C1CCCCC1)C(C)C)C(N)=O (HELM PEPTIDE1{[C[C@H](NC(=O)/C=C/C(=O)[*:2])C(=O)NCC(=O)N[C@@H](Cc1ccccc1)C(=O)O].N.[O=C([C@@H](N[*:1])C1CCCCC1)[*:2]].V.V.[am]}$$$$V2.0) | 50% | 62%
CC(C)C[C@H](NC(=O)[C@H](CCC(N)=O)NC(=O)/C=C/C(=O)NCC(=O)NCC(=O)N[C@@H](Cc1ccccc1)C(=O)O)C(=O)N[C@@H](C)C(=O)N[C@H](C(N)=O)C(C)C (HELM PEPTIDE1{[O=C(/C=C/C(=O)[*:2])NCC(=O)NCC(=O)N[C@@H](Cc1ccccc1)C(=O)O].Q.L.A.V.[am]}$$$$V2.0) | 38% | 40%
CC[C@H](C)[C@H](NC(=O)[C@H](Cc1ccccc1)NC(=O)/C=C/C(=O)NCC(=O)NCC(=O)N[C@@H](Cc1ccccc1)C(=O)O)C(=O)N[C@H](C(=O)N[C@H](C(N)=O)C(C)C)C(C)C (HELM PEPTIDE1{[O=C(/C=C/C(=O)[*:2])NCC(=O)NCC(=O)N[C@@H](Cc1ccccc1)C(=O)O].F.I.V.V.[am]}$$$$V2.0) | 50% | 58%
CC(C)C[C@H](NC(=O)[C@H](CCC(N)=O)NC(=O)/C=C/C(=O)N[C@@H](C)C(=O)NCC(=O)N[C@@H](Cc1ccccc1)C(=O)O)C(=O)N[C@@H](C)C(=O)N[C@H](C(N)=O)C(C)C (HELM PEPTIDE1{[C[C@H](NC(=O)/C=C/C(=O)[*:2])C(=O)NCC(=O)N[C@@H](Cc1ccccc1)C(=O)O].Q.L.A.V.[am]}$$$$V2.0) | 7% | 54%
CC(C)C[C@H](NC(=O)[C@H](Cc1ccccc1)NC(=O)[C@H](C)NC(=O)/C=C/C(=O)NCC(=O)NCC(=O)N[C@@H](Cc1ccccc1)C(=O)O)C(=O)N[C@H](C(N)=O)C(C)C (HELM PEPTIDE1{[O=C(/C=C/C(=O)[*:2])NCC(=O)NCC(=O)N[C@@H](Cc1ccccc1)C(=O)O].A.F.L.V.[am]}$$$$V2.0) | 67% | 68%
CC(C)[C@H](NC(=O)[C@H](C)NC(=O)[C@@H](NC(=O)[C@H](C)NC(=O)/C=C/C(=O)N[C@@H](C)C(=O)NCC(=O)N[C@@H](Cc1ccccc1)C(=O)O)c1ccccc1)C(N)=O (HELM PEPTIDE1{[C[C@H](NC(=O)/C=C/C(=O)[*:2])C(=O)NCC(=O)N[C@@H](Cc1ccccc1)C(=O)O].A.[Phg].A.V.[am]}$$$$V2.0) | 25% | 57%
CC(C)[C@H](NC(=O)[C@@H](NC(=O)[C@H](Cc1ccccc1)NC(=O)[C@H](C)NC(=O)/C=C/C(=O)NCC(=O)NCC(=O)N[C@@H](Cc1ccccc1)C(=O)O)C(C)C)C(N)=O (HELM PEPTIDE1{[O=C(/C=C/C(=O)[*:2])NCC(=O)NCC(=O)N[C@@H](Cc1ccccc1)C(=O)O].A.F.V.V.[am]}$$$$V2.0) | 48% | 27%
CC(C)[C@H](NC(=O)[C@@H](NC(=O)[C@@H](NC(=O)[C@H](CCC(N)=O)NC(=O)/C=C/C(=O)N[C@@H](C)C(=O)NCC(=O)N[C@@H](Cc1ccccc1)C(=O)O)C1CCCCC1)C(C)C)C(N)=O (HELM PEPTIDE1{[C[C@H](NC(=O)/C=C/C(=O)[*:2])C(=O)NCC(=O)N[C@@H](Cc1ccccc1)C(=O)O].Q.[O=C([C@@H](N[*:1])C1CCCCC1)[*:2]].V.V.[am]}$$$$V2.0) | 43% | 47%
CC(C)[C@H](NC(=O)[C@H](C)NC(=O)[C@H](Cc1ccccc1)NC(=O)[C@H](Cc1ccccc1)NC(=O)/C=C/C(=O)NCC(=O)NCC(=O)N[C@@H](Cc1ccccc1)C(=O)O)C(N)=O (HELM PEPTIDE1{[O=C(/C=C/C(=O)[*:2])NCC(=O)NCC(=O)N[C@@H](Cc1ccccc1)C(=O)O].F.F.A.V.[am]}$$$$V2.0) | 47% | 43%
CC(C)[C@H](NC(=O)[C@H](C)NC(=O)[C@H](Cc1ccccc1)NC(=O)[C@H](CC(N)=O)NC(=O)/C=C/C(=O)N[C@@H](C)C(=O)NCC(=O)N[C@@H](Cc1ccccc1)C(=O)O)C(N)=O (HELM PEPTIDE1{[C[C@H](NC(=O)/C=C/C(=O)[*:2])C(=O)NCC(=O)N[C@@H](Cc1ccccc1)C(=O)O].N.F.A.V.[am]}$$$$V2.0) | 47% | 25%
CC[C@H](C)[C@H](NC(=O)[C@H](Cc1ccccc1)NC(=O)/C=C/C(=O)NCC(=O)NCC(=O)N[C@@H](Cc1ccccc1)C(=O)O)C(=O)N[C@@H](C)C(=O)N[C@H](C(N)=O)C(C)C (HELM PEPTIDE1{[O=C(/C=C/C(=O)[*:2])NCC(=O)NCC(=O)N[C@@H](Cc1ccccc1)C(=O)O].F.I.A.V.[am]}$$$$V2.0) | 30% | 52%
CC[C@H](C)[C@H](NC(=O)[C@H](CC(N)=O)NC(=O)/C=C/C(=O)N[C@@H](C)C(=O)NCC(=O)N[C@@H](Cc1ccccc1)C(=O)O)C(=O)N[C@@H](C)C(=O)N[C@H](C(N)=O)C(C)C (HELM PEPTIDE1{[C[C@H](NC(=O)/C=C/C(=O)[*:2])C(=O)NCC(=O)N[C@@H](Cc1ccccc1)C(=O)O].N.I.A.V.[am]}$$$$V2.0) | 17% | 38%
CC(C)[C@H](NC(=O)[C@H](C)NC(=O)[C@@H](NC(=O)[C@H](CC(N)=O)NC(=O)/C=C/C(=O)N[C@@H](C)C(=O)NCC(=O)N[C@@H](Cc1ccccc1)C(=O)O)c1ccccc1)C(N)=O (HELM PEPTIDE1{[C[C@H](NC(=O)/C=C/C(=O)[*:2])C(=O)NCC(=O)N[C@@H](Cc1ccccc1)C(=O)O].N.[Phg].A.V.[am]}$$$$V2.0) | 44% | 35%
CC(=O)NC[C@H](NC(=O)/C=C/C(=O)NCC(=O)NCC(=O)N[C@@H](Cc1ccccc1)C(=O)O)C(=O)N[C@H](C(=O)N[C@@H](CC(C)C)C(=O)N[C@H](C(N)=O)C(C)C)C1CCCCC1 ({Fumaroyl(GlyGlyPheOH)}-[Dap](Ac)[Chg]LV-NH2) | 75% | 26%
CC(C)[C@H](NC(=O)[C@H](C)NC(=O)[C@@H](NC(=O)[C@H](C)NC(=O)/C=C/C(=O)NCC(=O)NCC(=O)N[C@@H](Cc1ccccc1)C(=O)O)c1ccccc1)C(N)=O (HELM PEPTIDE1{[O=C(/C=C/C(=O)[*:2])NCC(=O)NCC(=O)N[C@@H](Cc1ccccc1)C(=O)O].A.[Phg].A.V.[am]}$$$$V2.0) | 16% | 41%
